According to ChEMBL document CHEMBL5303300, “EUbOPEN Chemogenomics Library - Multiplex” (2023):
Several values for one entry are separate records, joined by “and”; a condition that tells them apart may be missing. Equal values may be shown once.

System: Fibroblast
Experiment: Multiplex assay against human fibroblast
Type: toxicity, cell-based
Conditions: number of replicates 2
Method in brief: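 Four dyes were applied at seeding to live cells: Hoechst33342, BioTracker Green Microtubule Cytoskeleton Dye, MitoTracker Red and Annexin V Alexa Fluor 680. Imaging after compound addition used a CQ1 microscope at 37°C and 5% CO2. CellPathfinder machine-learning gating then sorted cells into Hoechst high-intensity objects or normal cells, normal cells into healthy, pyknosed or fragmented nuclei, and pyknosed cells into mitotic or apoptotic, with tubulin, mitochondrial-mass and membrane-permeability phenotypes given as per cents of healthy-nucleus cells.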

[1] = 12 h, 1 µM, compound concentration 1 uM
[2] = 12 h, 10 µM, compound concentration 10 uM
[3] = 24 h, 1 µM, compound concentration 1 uM
[4] = 24 h, 10 µM, compound concentration 10 uM
[5] = 48 h, 1 µM, compound concentration 1 uM
[6] = 48 h, 10 µM, compound concentration 10 uM

COCCNC1CCC(Nc2cc(-c3csc(NCC4(C#N)CCOCC4)n3)c(Cl)cn2)CC1 (configuration not stated)
Population Apoptotic (%) [1]: 50% and 31% | Population Fragmented Nuclei (%) [1]: 7% and 12% | Population Healthy Nuclei (%) [1]: 73% and 67% | Population Hoechst High Intensity Objects (%) [1]: 0% | Population Membrane Permeable-Phenotype (%) [1]: 2% and 7% | Population Mitochondria Different-Phenotype (%) [1]: 1% and 2% | Population Mitotic Cells (%) [1]: 50% and 68% | Population Normal (%) [1]: 99% | Population Pyknosed Nuclei (%) [1]: 19% and 20% | Population Tubulin-Different-Phenotype (%) [1]: 13% and 12% | Total Cell Count [1]: 154 and 189 | Population Apoptotic (%) [2]: 48% and 47% | Population Fragmented Nuclei (%) [2]: 10% and 15% | Population Healthy Nuclei (%) [2]: 70% and 68% | Population Hoechst High Intensity Objects (%) [2]: 0% | Population Membrane Permeable-Phenotype (%) [2]: 12% and 13% | Population Mitochondria Different-Phenotype (%) [2]: 5% and 10% | Population Mitotic Cells (%) [2]: 51% and 52% | Population Normal (%) [2]: 99% and 100% | Population Pyknosed Nuclei (%) [2]: 18% and 16% | Population Tubulin-Different-Phenotype (%) [2]: 79% and 67% | Total Cell Count [2]: 219 and 209 | Population Apoptotic (%) [3]: 55% and 74% | Population Fragmented Nuclei (%) [3]: 10% and 4% | Population Healthy Nuclei (%) [3]: 71% and 80% | Population Hoechst High Intensity Objects (%) [3]: 0% | Population Membrane Permeable-Phenotype (%) [3]: 4% and 6% | Population Mitochondria Different-Phenotype (%) [3]: 3% and 0% | Population Mitotic Cells (%) [3]: 44% and 25% | Population Normal (%) [3]: 99% and 100% | Population Pyknosed Nuclei (%) [3]: 17% and 15% | Population Tubulin-Different-Phenotype (%) [3]: 20% and 19% | Total Cell Count [3]: 163 and 170 | Population Apoptotic (%) [4]: 53% and 65% | Population Fragmented Nuclei (%) [4]: 14% and 13% | Population Healthy Nuclei (%) [4]: 72% and 73% | Population Hoechst High Intensity Objects (%) [4]: 1% and 0% | Population Membrane Permeable-Phenotype (%) [4]: 11% | Population Mitochondria Different-Phenotype (%) [4]: 18% | Population Mitotic Cells (%) [4]: 46% and 34% | Population Normal (%) [4]: 98% and 100% | Population Pyknosed Nuclei (%) [4]: 12% | Population Tubulin-Different-Phenotype (%) [4]: 87% and 70% | Total Cell Count [4]: 206 and 210 | Population Apoptotic (%) [5]: 59% and 68% | Population Fragmented Nuclei (%) [5]: 9% and 11% | Population Healthy Nuclei (%) [5]: 57% and 55% | Population Hoechst High Intensity Objects (%) [5]: 0% | Population Membrane Permeable-Phenotype (%) [5]: 14% | Population Mitochondria Different-Phenotype (%) [5]: 3% and 1% | Population Mitotic Cells (%) [5]: 40% and 31% | Population Normal (%) [5]: 100% | Population Pyknosed Nuclei (%) [5]: 33% and 32% | Population Tubulin-Different-Phenotype (%) [5]: 30% and 22% | Total Cell Count [5]: 154 and 174 | Population Apoptotic (%) [6]: 54% and 76% | Population Fragmented Nuclei (%) [6]: 15% and 13% | Population Healthy Nuclei (%) [6]: 64% and 67% | Population Hoechst High Intensity Objects (%) [6]: 0% and 1% | Population Membrane Permeable-Phenotype (%) [6]: 12% and 10% | Population Mitochondria Different-Phenotype (%) [6]: 18% and 16% | Population Mitotic Cells (%) [6]: 45% and 23% | Population Normal (%) [6]: 99% | Population Pyknosed Nuclei (%) [6]: 20% and 19% | Population Tubulin-Different-Phenotype (%) [6]: 81% and 71% | Total Cell Count [6]: 207 and 200

C[C@@H]1CC[C@@]2(OC1)O[C@H]1[C@@H](O)[C@H]3[C@@H]4CC[C@H]5C[C@@H](O[C@@H]6O[C@H](CO)[C@H](O[C@@H]7O[C@H](CO)C(O)[C@H](O[C@@H]8OC[C@@H](O)[C@H](O)[C@H]8O)[C@H]7O[C@@H]7O[C@H](CO)[C@H](O)[C@H](O[C@@H]8O[C@H](CO)[C@@H](O)[C@H](O)[C@H]8O)[C@H]7O)[C@H](O)[C@H]6O)[C@H](O)C[C@]5(C)[C@H]4CC[C@]3(C)[C@H]1[C@@H]2C (some centres not stated) [DIGITONIN]
Population Apoptotic (%) [2]: 44% and 47% and 48% and 42% | Population Fragmented Nuclei (%) [2]: 9% and 12% and 13% and 8% | Population Healthy Nuclei (%) [2]: 76% and 61% and 68% and 72% | Population Hoechst High Intensity Objects (%) [2]: 0% | Population Membrane Permeable-Phenotype (%) [2]: 6% and 4% and 1% | Population Mitochondria Different-Phenotype (%) [2]: 0% and 1% and 2% | Population Mitotic Cells (%) [2]: 56% and 52% and 51% and 57% | Population Normal (%) [2]: 100% | Population Pyknosed Nuclei (%) [2]: 13% and 26% and 18% and 19% | Population Tubulin-Different-Phenotype (%) [2]: 10% and 4% and 8% and 6% | Total Cell Count [2]: 181 and 157 and 188 and 182 | Population Apoptotic (%) [4]: 55% and 53% and 47% and 66% | Population Fragmented Nuclei (%) [4]: 11% and 12% | Population Healthy Nuclei (%) [4]: 77% and 55% and 71% and 69% | Population Hoechst High Intensity Objects (%) [4]: 0% and 1% | Population Membrane Permeable-Phenotype (%) [4]: 6% and 2% | Population Mitochondria Different-Phenotype (%) [4]: 0% and 1% and 3% | Population Mitotic Cells (%) [4]: 45% and 46% and 52% and 33% | Population Normal (%) [4]: 100% and 98% | Population Pyknosed Nuclei (%) [4]: 11% and 32% and 17% | Population Tubulin-Different-Phenotype (%) [4]: 11% and 3% and 7% and 12% | Total Cell Count [4]: 171 and 168 and 198 and 188 | Population Apoptotic (%) [6]: 90% and 64% and 75% and 60% | Population Fragmented Nuclei (%) [6]: 12% and 14% and 15% | Population Healthy Nuclei (%) [6]: 81% and 64% and 68% | Population Hoechst High Intensity Objects (%) [6]: 0% | Population Membrane Permeable-Phenotype (%) [6]: 5% and 1% and 7% | Population Mitochondria Different-Phenotype (%) [6]: 0% and 1% | Population Normal (%) [6]: 100% and 99% | Population Tubulin-Different-Phenotype (%) [6]: 6% and 5% | Total Cell Count [6]: 169 and 162 and 205 and 188
